Test results from ChEMBL document CHEMBL1137127 (Bioorg Med Chem Lett, 2004).

Key:
[1] = logD value was determined; assay type: physicochemical; conditions: octanol/water
[2] = molecular target: Metabotropic glutamate receptor 5 (Rattus norvegicus, UniProt P31424); assay: Displacement by compound of [3H]3-methoxy-5-(pyridin-2-ylethynyl)pyridine from rat cortical membranes; assay type: cell membranes, Membrane
Summary of the method: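 Native rat mGlu5 binding: rat cortical membranes, displacement of [³H]-3-methoxy-5-(pyridin-2-ylethynyl)pyridine by test compound; Ki derived.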

[3] = molecular target: Metabotropic glutamate receptor 5 (Homo sapiens, UniProt P41594); assay: In vitro potency against human recombinant mGlu5 receptor was determined by [Ca2+] flux assay using glutamate as agonist; assay type: functional
Summary of the method: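 Ltk cells stably expressing human recombinant mGlu5; automated assay of cytosolic Ca²⁺ changes by fura-2 fluorescence; IC50 from antagonist response. Mean with a spread value and n in parentheses.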

[4] = Plasma clearance of compound upon p.o. administration at 2 mg/kg; assay type: ADME, organism-based; set-up: dose 2 mg/kg, route oral; conditions: rat, po, read-out: Clp
Summary of the method: (§1)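 Rat pharmacokinetics with two dosing regimens. In one, iv at 2 mg/kg with po at 10 mg/kg. In the other, iv at 1 mg/kg with po at 2 mg/kg. Bioavailability, clearance, half-life and Cmax come from plasma after each route.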

[5] = Plasma clearance of compound upon i.v. administration at 1 mg/kg; assay type: ADME, organism-based; set-up: dose 1 mg/kg, route intravenous; conditions: rat, iv, read-out: Clp; summary of the method: as §1
[6] = Bioavailability of compound was determined upon i.v. administration at 1 mg/kg in rat; assay type: ADME, organism-based; conditions: in vivo, iv; summary of the method: as §1
[7] = Half-life of compound after i.v. administration; assay type: ADME, organism-based; conditions: rat, in vivo, iv; summary of the method: as §1
[8] = Maximum plasma concentration of compound after p.o. administration; assay type: ADME, organism-based; set-up: route oral; conditions: rat, po; summary of the method: as §1
[9] = Bioavailability of compound was determined upon p.o. administration at 2 mg/kg in rat; assay type: ADME, organism-based; conditions: in vivo, po; summary of the method: as §1
[10] = Bioavailability in rat (dose 2 mg/kg i.v.); assay type: ADME, organism-based; conditions: in vivo, iv; summary of the method: as §1
[11] = Plasma clearance of compound upon i.v. administration at 2 mg/kg; assay type: ADME, organism-based; set-up: dose 2 mg/kg, route intravenous; conditions: rat, iv, read-out: Clp; summary of the method: as §1
[12] = Plasma clearance of compound upon p.o. administration at 10 mg/kg; assay type: ADME, organism-based; set-up: dose 10 mg/kg, route oral; conditions: rat, po, read-out: Clp; summary of the method: as §1
[13] = Bioavailability in rat (dose 10 mg/kg p.o.); assay type: ADME, organism-based; conditions: in vivo, po; summary of the method: as §1

Metabotropic glutamate receptor 5 (Homo sapiens, UniProt P41594), sequence (P41594 whole entry): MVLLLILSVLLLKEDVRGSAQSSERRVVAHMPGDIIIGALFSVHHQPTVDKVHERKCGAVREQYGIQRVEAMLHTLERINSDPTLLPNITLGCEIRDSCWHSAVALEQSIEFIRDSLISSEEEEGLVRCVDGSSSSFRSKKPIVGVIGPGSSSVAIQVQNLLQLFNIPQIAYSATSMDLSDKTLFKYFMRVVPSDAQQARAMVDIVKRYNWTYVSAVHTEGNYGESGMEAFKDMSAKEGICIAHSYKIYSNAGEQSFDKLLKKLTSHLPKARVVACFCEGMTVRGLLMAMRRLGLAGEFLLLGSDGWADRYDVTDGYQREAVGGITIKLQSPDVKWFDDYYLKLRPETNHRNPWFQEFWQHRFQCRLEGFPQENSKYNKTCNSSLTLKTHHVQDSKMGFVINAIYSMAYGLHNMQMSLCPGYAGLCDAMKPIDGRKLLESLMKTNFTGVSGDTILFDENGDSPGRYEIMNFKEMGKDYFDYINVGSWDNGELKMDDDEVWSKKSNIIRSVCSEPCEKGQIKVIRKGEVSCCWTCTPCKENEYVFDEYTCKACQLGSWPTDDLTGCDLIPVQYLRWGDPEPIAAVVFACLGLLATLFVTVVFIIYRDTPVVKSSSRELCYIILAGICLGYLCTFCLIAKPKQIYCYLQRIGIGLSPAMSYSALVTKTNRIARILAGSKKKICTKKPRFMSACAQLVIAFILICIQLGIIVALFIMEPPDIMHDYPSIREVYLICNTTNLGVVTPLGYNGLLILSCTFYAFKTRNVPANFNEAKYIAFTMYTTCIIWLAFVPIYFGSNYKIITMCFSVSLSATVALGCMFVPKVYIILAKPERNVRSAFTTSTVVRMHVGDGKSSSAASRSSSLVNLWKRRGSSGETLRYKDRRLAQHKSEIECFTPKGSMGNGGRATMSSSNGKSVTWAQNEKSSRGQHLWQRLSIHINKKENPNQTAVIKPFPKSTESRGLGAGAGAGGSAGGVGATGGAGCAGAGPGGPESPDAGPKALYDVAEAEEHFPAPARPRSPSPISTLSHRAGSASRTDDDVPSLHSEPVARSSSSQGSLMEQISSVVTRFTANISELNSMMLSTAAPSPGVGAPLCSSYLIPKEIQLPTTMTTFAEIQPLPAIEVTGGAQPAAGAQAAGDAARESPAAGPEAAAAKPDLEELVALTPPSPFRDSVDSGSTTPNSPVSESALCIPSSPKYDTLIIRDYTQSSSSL
Metabotropic glutamate receptor 5 (Rattus norvegicus, UniProt P31424), sequence (P31424 whole entry): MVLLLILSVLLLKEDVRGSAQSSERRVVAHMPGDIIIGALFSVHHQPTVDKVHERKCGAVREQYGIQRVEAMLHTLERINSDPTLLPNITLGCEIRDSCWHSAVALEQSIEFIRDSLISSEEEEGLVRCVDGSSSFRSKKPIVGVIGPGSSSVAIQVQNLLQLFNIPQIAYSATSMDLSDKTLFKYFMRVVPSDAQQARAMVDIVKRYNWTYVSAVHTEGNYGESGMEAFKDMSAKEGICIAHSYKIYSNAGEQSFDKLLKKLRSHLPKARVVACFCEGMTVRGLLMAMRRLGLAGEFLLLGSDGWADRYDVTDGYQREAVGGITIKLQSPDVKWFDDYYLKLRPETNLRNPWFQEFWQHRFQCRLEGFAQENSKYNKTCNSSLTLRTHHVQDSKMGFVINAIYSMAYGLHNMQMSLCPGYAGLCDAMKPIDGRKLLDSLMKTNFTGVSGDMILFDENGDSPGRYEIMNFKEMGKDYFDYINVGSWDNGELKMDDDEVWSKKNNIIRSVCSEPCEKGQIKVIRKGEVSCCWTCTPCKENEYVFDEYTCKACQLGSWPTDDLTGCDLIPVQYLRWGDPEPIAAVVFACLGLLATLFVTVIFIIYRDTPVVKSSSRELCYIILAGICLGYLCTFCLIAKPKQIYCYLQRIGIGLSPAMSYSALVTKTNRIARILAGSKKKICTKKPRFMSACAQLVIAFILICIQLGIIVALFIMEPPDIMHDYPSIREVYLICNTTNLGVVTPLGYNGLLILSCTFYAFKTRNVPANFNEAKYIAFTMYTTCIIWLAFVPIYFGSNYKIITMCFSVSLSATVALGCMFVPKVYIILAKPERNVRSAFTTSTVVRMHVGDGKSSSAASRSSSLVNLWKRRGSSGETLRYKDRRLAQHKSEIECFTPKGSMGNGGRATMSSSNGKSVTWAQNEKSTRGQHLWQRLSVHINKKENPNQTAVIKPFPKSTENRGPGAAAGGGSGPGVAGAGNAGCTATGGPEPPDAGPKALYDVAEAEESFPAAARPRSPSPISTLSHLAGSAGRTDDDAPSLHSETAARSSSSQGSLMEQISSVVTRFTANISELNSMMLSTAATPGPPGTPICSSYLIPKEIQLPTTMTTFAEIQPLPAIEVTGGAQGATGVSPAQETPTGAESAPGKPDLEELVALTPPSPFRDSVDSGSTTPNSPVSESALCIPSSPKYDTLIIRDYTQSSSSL

Row | logD [1] | Ki [2] [µM] | IC50 [3] [µM] | also measured | SMILES
1 | 2.9 | 0.021 | 0.029 | – | Cc1nc(C#Cc2ccc(-c3ccncc3)nc2)cs1
2 | 3.8 | 0.051 | 0.015 | – | Cc1nc(C#Cc2ccccc2C)cs1
3 | 2.6 | 0.015 | 0.018 | – | Cc1nc(C#Cc2cncc(-c3ccncc3)c2)cs1
4 | 3.9 | – | – | – | Cc1cccc(C#Cc2csc(C)n2)c1
5 | 2.8 | 0.028 | 0.022 | – | Cc1nc(C#Cc2cncc(-c3ccccn3)c2)cs1
6 | – | 0.145 | 0.423 | – | Cc1nc(C#Cc2ccccc2-c2ccccc2)cs1
7 | 2.4 | 0.001 | 0.003 | CL/F [4]: 29 mL/min/kg; clearance [5]: 29 mL/min/kg; bioavailability [6]: 26%; half-life [7]: 1.6 h; Cmax [8]: 800 nM; bioavailability [9]: 26% | Cc1nc(C#Cc2cncc(-c3cccnc3)c2)cs1
8 | 3.9 | – | – | – | Cc1nc(C#Cc2ccc(-c3ccccc3)nc2)cs1
9 | 5 | 0.043 | 0.022 | – | Cc1nc(C#Cc2ccc(-c3ccccc3)cc2)cs1
10 | 4.1 | 0.04 | 0.002 | – | Cc1nc(C#Cc2cncc(-c3ccccc3)c2)cs1
11 | 3.9 | 0.638 | 0.845 | – | Cc1ccc(C#Cc2csc(C)n2)cc1
12 | – | – | – | bioavailability [10]: 16%; half-life [7]: 8.3 h; clearance [11]: 28 mL/min/kg; Cmax [8]: 2000 nM; CL/F [12]: 28 mL/min/kg; bioavailability [13]: 16% | Cc1nc(C#Cc2cccnc2)cs1
13 | – | 0.218 | 0.127 | – | Cc1nc(C#Cc2ccncc2)cs1
14 | 3.7 | 0.016 | 0.004 | – | Cc1nc(C#Cc2ccc(-c3ccccn3)nc2)cs1
15 | 4.1 | – | – | – | Cc1nc(C#Cc2cccc(-c3ccccc3)c2)cs1
16 | 3.1 | – | – | bioavailability [10]: 100%; half-life [7]: 0.8 h; clearance [11]: 15 mL/min/kg; Cmax [8]: 6500 nM; CL/F [12]: 15 mL/min/kg; bioavailability [13]: 100% | Cc1nc(C#Cc2ccc(-c3cccnc3)nc2)cs1
17 | – | 0.009 | 0.004 | – | Cc1nc(C#Cc2ccccc2)cs1
18 | – | 0.054 | – | – | Cc1nc(C#Cc2ccccn2)cs1
